Results as given in ChEMBL document CHEMBL4393705, “New chalcone-sulfonamide hybrids exhibiting anticancer and antituberculosis activity” (Eur J Med Chem, 2019).
In brackets after ≈: the same amount, converted by molar mass.

Experiments:
MOLT-4 = assay: Anticancer activity against human MOLT4 cells assessed as cell growth inhibition measured after 48 hrs by SRB assay; format: functional; conditions: MOLT-4, 48 h
How it was run: (§1)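 NCI-60 five-dose screen at 100, 10, 1.0, 0.1 and 0.01 µM final. Cells in RPMI-1640 with 5% FBS and 2 mM glutamine were seeded 24 h ahead at 37°C, 5% CO2. Compound exposure was 48 h, followed by TCA fixation and SRB staining, read at 515 nm. GI50 is the concentration giving 50% lower net protein increase than control, using time-zero plates.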

SK-MEL-28 = assay: Anticancer activity against human SK-MEL-28 cells assessed as cell growth inhibition measured after 48 hrs by SRB assay; format: functional; conditions: SK-MEL-28, 48 h; for CC50: read-out: LC50 (the source's name)
How it was run: (§2)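 NCI 60-cell screen, five-dose mode at 100, 10, 1.0, 0.1 and 0.01 µM. Cells grown in RPMI-1640 with 5% FBS and 2 mM L-glutamine, seeded and held 24 h at 37°C, 5% CO2, then exposed for 48 h. Fixed with cold TCA (10% final), stained with 0.4% SRB and read at 515 nm. Time-zero plates were used. GI50 is the concentration giving 50% lower net protein increase than control.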

NIH3T3 = assay: Cytotoxicity against mouse 3T3 cells assessed as cell viability measured after 48 hrs by MTT assay; format: cell-based; conditions: nih3t3, 48 h
How it was run: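 3T3 fibroblasts in DMEM with 10% FBS and penicillin-streptomycin, seeded at 10^4 cells/well 24 h prior. Exposed 48 h to two-fold serial dilutions from a 100 mg/mL DMSO stock. MTT (5 mg/mL in PBS) added for 1.5 h, formazan dissolved in DMSO, read at 530 nm. Duplicate runs on different days. Value interpolated between DMSO (100%) and cycloheximide (0%) controls.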

NCI-H522 = assay: Anticancer activity against human NCI-H522 cells assessed as cell growth inhibition measured after 48 hrs by SRB assay; format: functional; conditions: NCI-H522, 48 h; for CC50: read-out: LC50 (the source's name); how it was run: as §1
SF-539 = assay: Anticancer activity against human SF539 cells assessed as cell growth inhibition measured after 48 hrs by SRB assay; format: functional; conditions: SF-539, 48 h; for CC50: read-out: LC50 (the source's name); how it was run: as §2
COLO 205 = assay: Anticancer activity against human COLO205 cells assessed as cell growth inhibition measured after 48 hrs by SRB assay; format: functional; conditions: COLO 205, 48 h; how it was run: as §1
UACC-257 = assay: Anticancer activity against human UACC257 cells assessed as cell growth inhibition measured after 48 hrs by SRB assay; format: functional; conditions: UACC-257, 48 h; for CC50: read-out: LC50 (the source's name); how it was run: as §2
T47D = assay: Anticancer activity against human T47D cells assessed as cell growth inhibition measured after 48 hrs by SRB assay; format: functional; how it was run: as §2
NCI-H23 = assay: Anticancer activity against human NCI-H23 cells assessed as cell growth inhibition measured after 48 hrs by SRB assay; format: functional; conditions: NCI-H23, 48 h; how it was run: as §1
U-251 = assay: Anticancer activity against human U251 cells assessed as cell growth inhibition measured after 48 hrs by SRB assay; format: functional; conditions: U-251, 48 h; how it was run: as §2
SF-268 = assay: Anticancer activity against human SF268 cells assessed as cell growth inhibition measured after 48 hrs by SRB assay; format: functional; conditions: SF-268, 48 h; how it was run: as §1
HCC 2998 = assay: Anticancer activity against human HCC2998 cells assessed as cell growth inhibition measured after 48 hrs by SRB assay; format: functional; conditions: HCC 2998, 48 h; how it was run: as §1
UACC-62 = assay: Anticancer activity against human UACC62 cells assessed as cell growth inhibition measured after 48 hrs by SRB assay; format: functional; conditions: UACC-62, 48 h; for CC50: read-out: LC50 (the source's name); how it was run: as §2
DU-145 = assay: Anticancer activity against human DU145 cells assessed as cell growth inhibition measured after 48 hrs by SRB assay; format: functional; conditions: DU-145, 48 h; how it was run: as §1
KM12 = assay: Anticancer activity against human KM12 cells assessed as cell growth inhibition measured after 48 hrs by SRB assay; format: functional; conditions: KM12, 48 h; how it was run: as §1
SR = assay: Anticancer activity against human SR cells assessed as cell growth inhibition measured after 48 hrs by SRB assay; format: functional; how it was run: as §2
NCI-H322M = assay: Anticancer activity against human NCI-H322M cells assessed as cell growth inhibition measured after 48 hrs by SRB assay; format: functional; how it was run: as §1
[1] = Selectivity index, ratio of LC50 for mouse 3T3 cells to MIC for Mycobacterium tuberculosis H37Rv ATCC27294; format: toxicity; conditions: read-out: Selectivity Index
SK-OV-3 = assay: Anticancer activity against human SKOV3 cells assessed as cell growth inhibition measured after 48 hrs by SRB assay; format: functional; conditions: SK-OV-3, 48 h; how it was run: as §2
SF-295 = assay: Anticancer activity against human SF295 cells assessed as cell growth inhibition measured after 48 hrs by SRB assay; format: functional; conditions: SF-295, 48 h; how it was run: as §1
SW-620 = assay: Anticancer activity against human SW620 cells assessed as cell growth inhibition measured after 48 hrs by SRB assay; format: functional; conditions: SW-620, 48 h; for CC50: read-out: LC50 (the source's name); how it was run: as §2
A549 = assay: Anticancer activity against human A549 cells assessed as cell growth inhibition measured after 48 hrs by SRB assay; format: functional; conditions: A549, 48 h; how it was run: as §1
SNB-19 = assay: Anticancer activity against human SNB19 cells assessed as cell growth inhibition measured after 48 hrs by SRB assay; format: functional; conditions: SNB-19, 48 h; how it was run: as §2
SK-MEL-5 = assay: Anticancer activity against human SK-MEL-5 cells assessed as cell growth inhibition measured after 48 hrs by SRB assay; format: functional; conditions: SK-MEL-5, 48 h; for CC50: read-out: LC50 (the source's name); how it was run: as §2
[2] = tested on: Mycobacterium tuberculosis; assay: Antitubercular activity against Mycobacterium tuberculosis H37Rv ATCC27294 measured after 2-3 weeks by agar dilution SPOTi assay; format: functional; conditions: H37Rv ATCC 27294
How it was run: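 Agar dilution SPOTi on Middlebrook 7H10 with 0.5% glycerol and 10% OADC. Final compound levels 50, 20, 10, 5, 2 mg/L, added from DMSO dilutions. 2 µL of a 10^6 CFU/mL inoculum from a 4-week Löwenstein-Jensen culture spotted per well, incubated 2-3 weeks at 37°C. MIC is the lowest concentration with no visible growth. Repeated on a separate day; isoniazid was the reference.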

BT-549 = assay: Anticancer activity against human BT549 cells assessed as cell growth inhibition measured after 48 hrs by SRB assay; format: functional; conditions: BT-549, 48 h; how it was run: as §1
TK-10 = assay: Anticancer activity against human TK10 cells assessed as cell growth inhibition measured after 48 hrs by SRB assay; format: functional; conditions: TK-10, 48 h; for CC50: read-out: LC50 (the source's name); how it was run: as §2

## COc1ccc(C(=O)/C=C/c2ccc(Cl)cc2)cc1S(=O)(=O)Nc1c(N)nc(SC)[nH]c1=O
MOLT-4
  GI50: 3.71 µM
  LC50: > 100 µM
SK-MEL-28
  GI50: 2.1 µM
  CC50: 17 µM
NIH3T3
  LC50: 13 µM
NCI-H522
  GI50: 1.88 µM
  CC50: 8.83 µM
SF-539
  GI50: 2.1 µM
  CC50: 15.1 µM
COLO 205
  GI50: 1.76 µM
  LC50 (concentration giving 50% net cell kill): 6.68 µM
UACC-257
  GI50: 8.27 µM
  CC50: 50.1 µM
T47D
  GI50: 2.45 µM
  LC50: 38.8 µM
NCI-H23
  GI50: 2.53 µM
  LC50: 40.4 µM
U-251
  GI50: 1.58 µM
  LC50: 6.16 µM
SF-268
  GI50: 2.69 µM
  LC50 (concentration giving 50% net cell kill): 36.1 µM
HCC 2998
  GI50: 1.92 µM
  LC50: 6.5 µM
UACC-62
  GI50: 2.33 µM
  CC50: 27.4 µM
DU-145
  GI50: 3.58 µM
  LC50: 33.9 µM
KM12
  GI50: 2.09 µM
  LC50 (lethal concentration, 50% net cell kill): 9.76 µM
SR
  GI50: 3.57 µM
  LC50 (concentration giving 50% net cell kill): > 100 µM
NCI-H322M
  GI50: 2.38 µM
  LC50: 28 µM
[1]
  selectivity ratio: 0.65
SK-OV-3
  GI50: 3.65 µM
  LC50 (concentration killing 50% of cells relative to time zero): 36.6 µM
SF-295
  GI50: 2.72 µM
  LC50: 34.7 µM
SW-620
  GI50: 1.58 µM
  CC50: 28.3 µM
A549
  GI50: 2.57 µM
  LC50 (concentration killing 50% of cells): 30 µM
SNB-19
  GI50: 2.52 µM
  LC50: 32.2 µM
SK-MEL-5
  GI50: 2.72 µM
  CC50: 32 µM
[2]
  MIC: 20 µM (≈ 10.1 µg/mL)
BT-549
  GI50: 1.63 µM
  LC50: 6.17 µM
TK-10
  GI50: 2.98 µM
  CC50: 32.3 µM

## COc1ccc(C(=O)/C=C/c2ccc(Cl)cc2)cc1S(N)(=O)=O
MOLT-4
  GI50: 2.93 µM
  LC50: > 100 µM
SK-MEL-28
  GI50: 3.24 µM
  CC50: 37.2 µM
NIH3T3
  LC50: 4.1 µM
NCI-H522
  GI50: 1.93 µM
  CC50: 12.1 µM
SF-539
  GI50: 1.6 µM
  CC50: 6.82 µM
COLO 205
  GI50: 2.03 µM
  LC50 (concentration giving 50% net cell kill): 17.4 µM
UACC-257
  GI50: 12.2 µM
  CC50: 50.8 µM
T47D
  GI50: 3.2 µM
  LC50: 59 µM
NCI-H23
  GI50: 2.54 µM
  LC50: 40.9 µM
U-251
  GI50: 1.96 µM
  LC50: 9.33 µM
SF-268
  GI50: 3.13 µM
  LC50 (concentration giving 50% net cell kill): 38.3 µM
HCC 2998
  GI50: 1.78 µM
  LC50: 7.48 µM
UACC-62
  GI50: 4.88 µM
  CC50: 44.8 µM
DU-145
  GI50: 3.42 µM
  LC50: 36.3 µM
KM12
  GI50: 1.73 µM
  LC50 (lethal concentration, 50% net cell kill): 8.26 µM
SR
  GI50: 0.86 µM
  LC50 (concentration giving 50% net cell kill): > 100 µM
NCI-H322M
  GI50: 2.04 µM
  LC50: 28.8 µM
[1]
  selectivity ratio: 0.29
SK-OV-3
  GI50: 5.96 µM
  LC50 (concentration killing 50% of cells relative to time zero): 43.1 µM
SF-295
  GI50: 3.04 µM
  LC50: 31.9 µM
SW-620
  GI50: 1.76 µM
  CC50: 8.45 µM
A549
  GI50: 2.69 µM
  LC50 (concentration killing 50% of cells): 30.8 µM
SNB-19
  GI50: 3.1 µM
  LC50: 33.4 µM
SK-MEL-5
  GI50: 5.69 µM
  CC50: 42.7 µM
[2]
  MIC: 14 µM (≈ 4.93 µg/mL)
BT-549
  GI50: 2.29 µM
  LC50: 27.3 µM
TK-10
  GI50: 2.47 µM
  CC50: 27.5 µM
